IC50 and Activity data for 27 compounds are collected here from ChEMBL document CHEMBL1806386, “Antiproliferative activity of aroylacrylic acids. Structure-activity study based on molecular interaction fields” (Eur J Med Chem, 2011).

One experiment has as its system K562. The experiment can be described thus: Antiproliferative activity against human K562 cells assessed as inhibition of cell survival after 72 hrs by MTT method. The experiment is classed as functional, cell-based. The conditions noted are these: K562, 72 h. The essentials:
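K562 grown in suspension at 3000 cells/well in RPMI-1640 with 10% FBS, 3 mmol/L L-glutamine, 25 mM Hepes, pH 7.2. Five concentrations added 2 h after seeding from 10 mM DMSO stocks, in triplicate. MTT read 72 h later, SDS solubilization, A570. IC50 taken from blank-subtracted survival relative to control, mean of three experiments.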

The test system of experiment [1] is HeLa. Kind of experiment: Antiproliferative activity against human HeLa cells assessed as inhibition of cell survival after 72 hrs by MTT method. The experiment is classed as functional, cell-based. The procedure, abridged: (§1)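 HeLa (2000 cells/well) or LS174 (5000 cells/well) seeded in RPMI-1640 with 10% FBS, 3 mmol/L L-glutamine, 25 mM Hepes, pH 7.2; five concentrations added after 20 h from 10 mM DMSO stocks, each in triplicate. MTT 72 h after dosing, 4 h at 37 °C, SDS solubilization, A570 next day. Blank-subtracted survival vs control; IC50 is the mean of three experiments.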

Experiment [2] in a line: Antiproliferative activity against human LS 174T cells assessed as inhibition of cell survival after 72 hrs by MTT method. The class given is functional, cell-based. The note with it: LS174T. The procedure, abridged:
as §1

Experiment [3] has as its system HeLa. The experiment can be described thus: Cell cycle arrest in human HeLa cells assessed as accumulation at G2/M phase cell at 2 times IC50 after 72 hrs using propidium iodide staining by flow cytometry (reference value: 17.57%). The experiment is classed as functional. The procedure, abridged:
(§2)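 HeLa cells, 5×10⁵ per aliquot, treated at two times the 72 h IC50 for 24, 48 or 72 h alongside untreated controls. Fixed in 70% ethanol on ice for one week, given RNase A at 37 °C for 30 min, then PI for at least 30 min. Flow cytometry with 488 nm excitation, FL2 at 585/42 nm, doublets excluded, 20,000 events per sample.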

The test system of experiment [4] is HeLa. Kind of experiment: Cell cycle arrest in human HeLa cells assessed as accumulation at sub-G1 phase at 2 times IC50 after 72 hrs using propidium iodide staining by flow cytometry (reference value: 9.85%). The class given is functional. The procedure, abridged: as §2
On the technique in general: Flow cytometry measures light scatter and fluorescence of single cells or particles in a stream.

Experiment [5] deals with HeLa. Kind of experiment: Cell cycle arrest in human HeLa cells assessed as accumulation at S phase at 2 times IC50 after 24 hrs using propidium iodide staining by flow cytometry (reference value: 24.47%). The experiment is classed as functional. The procedure, abridged: as §2
Experiment [6] relates to HeLa. The experiment can be described thus: Cell cycle arrest in human HeLa cells assessed as accumulation at G2/M phase cell at 2 times IC50 at 2 times IC50 after 48 hrs using propidium iodide staining by flow cytometry (reference value: 22.05%). The experiment is classed as functional. The procedure, abridged:
as §2

Experiment [7] has as its system HeLa. Kind of experiment: Cell cycle arrest in human HeLa cells assessed as accumulation at sub-G1 phase at 2 times IC50 after 24 hrs using propidium iodide staining by flow cytometry (reference value: 3.34%). The class given is functional. The procedure, abridged: as §2
Experiment [8] concerns HeLa. The experiment can be described thus: Cell cycle arrest in human HeLa cells assessed as accumulation at sub-G1 phase at 2 times IC50 after 48 hrs using propidium iodide staining by flow cytometry (reference value: 6.87%). The experiment is classed as functional. The procedure, abridged: as §2
For experiment [9], the system named is HeLa. The experiment can be described thus: Cell cycle arrest in human HeLa cells assessed as accumulation at G1 phase at 2 times IC50 after 48 hrs using propidium iodide staining by flow cytometry (reference value: 51.32%). The experiment is classed as functional. The procedure, abridged:
as §2

Experiment [10] has as its system HeLa. The experiment can be described thus: Cell cycle arrest in human HeLa cells assessed as accumulation at S phase at 2 times IC50 after 72 hrs using propidium iodide staining by flow cytometry (reference value: 22.53%). The experiment is classed as functional. The procedure, abridged:
as §2

For experiment [11], the system named is HeLa. Kind of experiment: Cell cycle arrest in human HeLa cells assessed as accumulation at G1 phase at 2 times IC50 after 72 hrs using propidium iodide staining by flow cytometry (reference value: 49.90%). The experiment is classed as functional. The procedure, abridged: as §2
In experiment [12] the test system is HeLa. The experiment can be described thus: Cell cycle arrest in human HeLa cells assessed as accumulation at G2/M phase at 2 times IC50 after 24 hrs using propidium iodide staining by flow cytometry (reference value: 25.97%). The experiment is classed as functional. The essentials: as §2
The test system of experiment [13] is HeLa. The experiment can be described thus: Cell cycle arrest in human HeLa cells assessed as accumulation at S phase at 2 times IC50 after 48 hrs using propidium iodide staining by flow cytometry (reference value: 20.14%). The experiment is classed as functional. The procedure, abridged:
as §2

Experiment [14] relates to HeLa. Kind of experiment: Cell cycle arrest in human HeLa cells assessed as accumulation at G1 phase at 2 times IC50 after 24 hrs using propidium iodide staining by flow cytometry (reference value: 46.78%). The class given is functional. The essentials: as §2

As to `Cc1ccc(C(=O)/C=C/C(=O)O)c(Cl)c1`, the IC50 (usually the concentration at which inhibition is half-maximal) in the experiment on K562 amounted to 14.6 µM; in the experiment on HeLa [1] it was 7.6 µM; in [2], 27.7 µM.

On to `Cc1ccc(C(=O)/C=C/C(=O)O)c(C)c1`, for which the figures for the IC50 (with K562; in the experiment with HeLa [1]; in experiment [2]) were 5.35 µM, 6.06 µM and 7.08 µM, respectively.

With `O=C(O)/C=C/C(=O)c1ccc(Cl)cc1Cl`, the IC50 with K562 was 58.5 µM; in the experiment on HeLa [1] it was 62.9 µM; in experiment [2] it was greater than 100 µM.

Regarding `Cc1ccc(C(=O)/C=C/C(=O)O)cc1`, the IC50 came to 9.17 µM in the experiment with K562, 7.62 µM in the experiment on HeLa [1] and 28.4 µM in [2].

For `CCc1cc(CC)c(C(=O)/C=C/C(=O)O)c(CC)c1`, the figures for the half-inhibitory concentration (IC50) (in the experiment with K562; with HeLa [1]; in experiment [2]) were 4.01 µM, 6.53 µM and 7.28 µM, respectively.

Take `O=C(O)/C=C/C(=O)c1ccccc1`: the figures for the IC50 (in the experiment with K562; with HeLa [1]; in experiment [2]) were 30.2 µM, 30.6 µM and 45.5 µM, respectively.

Consider `COc1ccc(C(=O)/C=C/C(=O)O)cc1`, for which the IC50 stood at 12.3 µM with K562, 27.4 µM with HeLa [1] and 34.7 µM in [2].

Regarding `CC(C)c1ccc(C(=O)/C=C/C(=O)O)cc1`, the IC50 came out at 5.56 µM in the experiment on K562, 4.9 µM in the experiment with HeLa [1] and 25.7 µM in [2].

`CC(C)c1cc(C(C)C)c(C(=O)/C=C/C(=O)O)c(C(C)C)c1`: the IC50 was 4.67 µM with K562, 6.1 µM in the experiment on HeLa [1] and 8.28 µM in experiment [2].

Turning to `O=C(O)/C=C/C(=O)c1ccc(F)cc1`, the IC50 is 16.9 µM in the experiment with K562, 28.4 µM in the experiment on HeLa [1] and 33.8 µM in experiment [2].

Regarding `O=C(O)/C=C/C(=O)c1cc(C2CCCCC2)ccc1C1CCCCC1`, the Activity was 16.57% in the experiment with HeLa [3]; 21.71% with HeLa [4]; 32.67% in the experiment with HeLa [5]; 16.73% in the experiment with HeLa [6]; 12.64% in the experiment with HeLa [7]; 15.79% with HeLa [8]. For the same compound, the Activity was found to be 36.94% in the experiment with HeLa [9]; 24.2% with HeLa [10]; 38.3% with HeLa [11]; 15.36% in the experiment with HeLa [12]; 31.66% in the experiment on HeLa [13]; 39.98% in the experiment on HeLa [14]. The IC50 in the experiment on K562 stood at 3.32 µM; in the experiment on HeLa [1], 1.26 µM; in [2], 4.28 µM.

For `Cc1ccc(C(=O)/C=C/C(=O)O)cc1C`, the concentration for half-maximal inhibition (IC50) in the experiment with K562 amounted to 5.62 µM; in the experiment on HeLa [1], 7.28 µM; in [2], 12.1 µM.

In the case of `O=C(O)/C=C/C(=O)c1ccc(Cl)c(Cl)c1`, the IC50 was found to be 23.2 µM with K562, 28.3 µM in the experiment with HeLa [1] and 32.3 µM in [2].

`Cc1cc(C2CCCCC2)c(C)cc1C(=O)/C=C/C(=O)O`: the IC50 in the experiment on K562 is 4.24 µM; in the experiment with HeLa [1], 2.38 µM; in experiment [2] it was 6.64 µM.

With `O=C(O)/C=C/C(=O)c1ccc(Cl)cc1`, the results for the IC50 (in the experiment with K562; in the experiment with HeLa [1]; in experiment [2]) were 21.7 µM, 25.4 µM and 28.7 µM, respectively.

`CCCCc1ccc(C(=O)/C=C/C(=O)O)cc1`: the IC50 in the experiment with K562 was determined as 4.95 µM; with HeLa [1], 4.78 µM; in experiment [2], 6.74 µM.

For `CC(C)c1ccc(C(C)C)c(C(=O)/C=C/C(=O)O)c1`, the IC50 in the experiment with K562 turned out to be 3.28 µM; in the experiment on HeLa [1], 4.75 µM; in experiment [2], 6.23 µM.

As to `CCc1ccc(C(=O)/C=C/C(=O)O)cc1`, the IC50 in the experiment on K562 worked out at 5.53 µM; with HeLa [1], 27.8 µM; in [2] it was 21 µM.

For `O=C(O)/C=C/C(=O)c1ccc2c(c1)CCCC2`, the figures for the IC50 (with K562; in the experiment with HeLa [1]; in experiment [2]) were 5.6 µM, 7.01 µM and 17.6 µM, respectively.

As to `CC(C)(C)c1ccc(C(=O)/C=C/C(=O)O)cc1`, the IC50 in the experiment with K562 turned out to be 4.33 µM; in the experiment on HeLa [1], 5.1 µM; in experiment [2], 8.74 µM.

Consider `CCc1c(C(=O)/C=C/C(=O)O)cc(C(C)C)cc1C(C)C`, for which the figures for the IC50 (with K562; in the experiment on HeLa [1]; in experiment [2]) were 5.1 µM, 7.61 µM and 12.3 µM, respectively.

With `COc1ccc(C(=O)/C=C/C(=O)O)c(OC)c1OC`, the 50% inhibitory concentration (IC50) is greater than 100 µM with K562, 96.2 µM with HeLa [1] and greater than 100 µM in [2].

In the case of `CCCCCCCCCCCCc1ccc(C(=O)/C=C/C(=O)O)cc1`, the figures for the IC50 (with K562; in the experiment on HeLa [1]; in experiment [2]) were 4.01 µM, 5.82 µM and 7.85 µM, respectively.

In the case of `CC(C)c1ccc(C(=O)/C=C/C(=O)O)c(C(C)C)c1`, the figures for the IC50 (in the experiment with K562; with HeLa [1]; in [2]) were 4.68 µM, 4.06 µM and 5.36 µM, respectively.

With `Cc1ccc(C)c(C(=O)/C=C/C(=O)O)c1`, the IC50 is 5.9 µM in the experiment on K562, 7.86 µM in the experiment on HeLa [1] and 22 µM in experiment [2].

For `O=C(O)/C=C/C(=O)c1ccc(Br)cc1`, the IC50 with K562 is 11.2 µM; in the experiment with HeLa [1], 18.7 µM; in experiment [2], 27.1 µM.

Take `CCc1ccc(C(C)C)cc1C(=O)/C=C/C(=O)O`: the IC50 in the experiment on K562 stood at 1.36 µM; with HeLa [1], 4.89 µM; in experiment [2] it was 5.94 µM.
